In ChEMBL document CHEMBL3593206, “SAR Studies of Exosite-Binding Substrate-Selective Inhibitors of A Disintegrin And Metalloprotease 17 (ADAM17) and Application as Selective in Vitro Probes” (J Med Chem, 2015):

Assays:
[1] = target: T1, Disintegrin and metalloproteinase domain-containing protein 10 (Homo sapiens, UniProt O14672); assay: Inhibition of ADAM10 (unknown origin) preincubated for 30 mins followed by substrate addition measured every 30 mins for 2 hrs by fluorescence assay
T1 sequence (O14672 whole entry): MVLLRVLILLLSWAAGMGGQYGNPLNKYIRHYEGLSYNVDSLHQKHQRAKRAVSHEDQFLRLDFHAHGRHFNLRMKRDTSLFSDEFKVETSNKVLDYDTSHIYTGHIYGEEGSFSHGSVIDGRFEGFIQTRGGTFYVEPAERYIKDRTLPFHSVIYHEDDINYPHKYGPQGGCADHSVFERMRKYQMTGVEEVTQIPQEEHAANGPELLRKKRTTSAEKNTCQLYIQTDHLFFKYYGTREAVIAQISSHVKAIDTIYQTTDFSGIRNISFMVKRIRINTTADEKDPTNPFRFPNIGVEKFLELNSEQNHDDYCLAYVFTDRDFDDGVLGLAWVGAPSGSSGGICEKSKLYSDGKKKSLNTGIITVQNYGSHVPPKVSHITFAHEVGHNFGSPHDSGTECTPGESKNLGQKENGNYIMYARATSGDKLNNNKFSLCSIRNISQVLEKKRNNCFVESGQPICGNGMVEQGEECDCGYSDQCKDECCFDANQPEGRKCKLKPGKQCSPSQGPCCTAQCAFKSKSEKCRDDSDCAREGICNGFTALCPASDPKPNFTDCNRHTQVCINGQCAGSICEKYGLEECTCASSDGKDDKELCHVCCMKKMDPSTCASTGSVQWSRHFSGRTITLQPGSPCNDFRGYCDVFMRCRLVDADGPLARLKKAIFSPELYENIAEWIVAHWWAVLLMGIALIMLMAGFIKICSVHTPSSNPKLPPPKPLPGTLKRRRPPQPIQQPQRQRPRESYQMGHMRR
Outline: (§1)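 Enzyme at 30 nM (3× solution) in 10 mM Hepes, 0.001% Brij-35, pH 7.5. Inhibitor series of 10 points, 1:3, from 300 μM, preincubated 30 min at RT. Glycosylated substrate added from a 30 μM 3× solution. Fluorescence (ex 360/em 460 nm) read every 30 min for 2 h. Inhibition taken from hydrolysis rates against substrate-only and substrate-plus-enzyme wells.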

[2] = target: Disintegrin and metalloproteinase domain-containing protein 17 (Homo sapiens, UniProt P78536); assay: Inhibition of ADAM17 (unknown origin) preincubated for 30 mins followed by substrate addition measured every 30 mins for 2 hrs by fluorescence assay; outline: as §1
Disintegrin and metalloproteinase domain-containing protein 17, sequence (P78536 whole entry, the tested form may be a part): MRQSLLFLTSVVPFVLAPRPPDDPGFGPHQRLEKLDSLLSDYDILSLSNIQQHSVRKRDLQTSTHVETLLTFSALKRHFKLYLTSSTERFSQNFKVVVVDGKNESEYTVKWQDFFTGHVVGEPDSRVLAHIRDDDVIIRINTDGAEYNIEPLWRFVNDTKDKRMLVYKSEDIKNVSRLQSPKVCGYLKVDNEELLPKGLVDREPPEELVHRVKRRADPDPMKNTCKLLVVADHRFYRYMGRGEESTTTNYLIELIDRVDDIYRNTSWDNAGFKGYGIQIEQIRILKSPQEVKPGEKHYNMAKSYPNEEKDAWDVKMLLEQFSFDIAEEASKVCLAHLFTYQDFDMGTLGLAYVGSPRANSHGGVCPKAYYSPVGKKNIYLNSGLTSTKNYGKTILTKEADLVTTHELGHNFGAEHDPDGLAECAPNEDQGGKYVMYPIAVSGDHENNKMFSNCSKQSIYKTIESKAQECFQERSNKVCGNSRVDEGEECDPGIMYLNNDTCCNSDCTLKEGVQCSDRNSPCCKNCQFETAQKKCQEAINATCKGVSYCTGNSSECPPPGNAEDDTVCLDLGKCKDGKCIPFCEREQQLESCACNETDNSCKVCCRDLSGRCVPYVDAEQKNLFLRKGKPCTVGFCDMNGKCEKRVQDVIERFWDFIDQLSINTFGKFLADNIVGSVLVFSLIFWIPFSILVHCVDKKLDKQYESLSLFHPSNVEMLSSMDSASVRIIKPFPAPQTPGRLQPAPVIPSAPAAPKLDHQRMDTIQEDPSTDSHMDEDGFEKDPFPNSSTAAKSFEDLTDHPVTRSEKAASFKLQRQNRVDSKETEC

Structure (SMILES) | IC50 [1] [µM] | IC50 [2] [µM]
CCC[C@H]1CNC(=O)C(=O)N1C[C@@H]1CCCN1C[C@H](Cc1ccc(O)cc1)N1C[C@H](Cc2ccc(O)cc2)N(CC23CC4CC(CC(C4)C2)C3)C(=O)C1=O | > 100 | 10
CCC[C@H]1CNC(=O)C(=O)N1C[C@@H]1CCCN1C[C@H](Cc1ccc(O)cc1)N1C[C@H](Cc2ccc(O)cc2)N(CC2CCC2)C(=O)C1=O | > 100 | 94
O=C1NC[C@@H](Cc2ccc3ccccc3c2)N(C[C@@H]2CCCN2C[C@H](Cc2ccc(O)cc2)N2C[C@@H](Cc3ccc4ccccc4c3)N(CCC34CC5CC(CC(C5)C3)C4)C(=O)C2=O)C1=O | > 100 | 5.7
O=C1NC[C@@H](Cc2ccc3ccccc3c2)N(C[C@@H]2CCCN2C[C@H](Cc2ccc(O)cc2)N2C[C@H](Cc3ccc4ccccc4c3)N(CCC34CC5CC(CC(C5)C3)C4)C(=O)C2=O)C1=O | > 100 | 8.4
O=C1NC[C@@H](Cc2ccc3ccccc3c2)N(C[C@@H]2CCCN2C[C@H](Cc2ccc(O)cc2)N2C[C@@H](Cc3ccc(O)cc3)N(CCC34CC5CC(CC(C5)C3)C4)C(=O)C2=O)C1=O | > 100 | 15
CCC[C@H]1CNC(=O)C(=O)N1C[C@@H]1CCCN1C[C@H](Cc1ccc(O)cc1)N1C[C@H](Cc2ccc(O)cc2)N(CC(CC)c2ccccc2)C(=O)C1=O (stereo partly specified) | > 100 | 15
CCC[C@H]1CNC(=O)C(=O)N1C[C@@H]1CCCN1C[C@H](Cc1ccc(O)cc1)N1C[C@H](Cc2ccc(O)cc2)N(CC2CCC(C(C)(C)C)CC2)C(=O)C1=O (stereo partly specified) | > 100 | 10
CCC[C@H]1CNC(=O)C(=O)N1C[C@@H]1CCCN1C[C@H](Cc1ccc(O)cc1)N1C[C@H](Cc2ccc3ccccc3c2)N(CCC23CC4CC(CC(C4)C2)C3)C(=O)C1=O | > 100 | 10
